Screens: PubChem, The Scripps Research Institute Molecular Screening Center
This is a sample that favours compounds with a hit; in the whole collection about 3.3% have one here.
rCAG binder: binds r(CAG) RNA repeats; inhibition, % at 3 µM; actives 1.3% (n = 370,000); r(CAG) RNA repeat, TO-PRO-1 dye displacement fluorescence; AID 651821;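 active = inhibition above the plate cutoff, the mean of all test compounds on that plate plus 3 SD, cut at about 35% in these data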;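 note: 0% = DMSO alone and 100% = 100 µM mitoxantrone as full dye displacement; higher means more dye released from RNA so lower well fluorescence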
HTRA1 inh: inhibitors of human serine peptidase HTRA1; inhibition, % at 5.96 µM; actives 0.5% (n = 340,000); recombinant HTRA1, FP-rhodamine activity-based probe, fluorescence polarization; AID 504803; Q92743; in the data active = inhibition above about 36%;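 note: 0% = enzyme with DMSO and 100% = wells lacking enzyme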
mABHD4 FP: inhibitors of mouse ABHD4. actives 0.54% (n = 370,000). inhibition, % at 8.92 µM. purified mABHD4, FP-Rh probe fluorescence polarization. AID 720543. Q8VD66;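 active = inhibition exceeding the mean over every tested compound plus 3 SD, cut at about 30% in these data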;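 note: 0% = plate median of compound wells and 100% = S159A mutant with DMSO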
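assay system = mABHD4 protein | compound dosing = single nominal dose of 8.92 µM, 0.89% DMSO final | read-out basis = percent inhibition of probe binding, normalized to plate controls | schedule = Enzyme–compound pre-incubation 45 min, then probe 60 min, both 25 °C | detection = fluorescence polarization, excitation 525 nm, emission 598 nm, BODIPY TMR filters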
SIAE primary: blocks human sialic acid acetylesterase | Q9HAT2 | SIAE FP-Rh probe binding, fluorescence polarization | inhibition, % at 9.66 µM | actives 0.69% (n = 370,000);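 active = inhibition above a cutoff: mean of compounds within the control limits plus 3 SD of those, cut at about 17% in these data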;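 note: 0% = plate median of compound wells and 100% = probe without SIAE protein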
Target sequence (Q9HAT2 whole entry, looked up): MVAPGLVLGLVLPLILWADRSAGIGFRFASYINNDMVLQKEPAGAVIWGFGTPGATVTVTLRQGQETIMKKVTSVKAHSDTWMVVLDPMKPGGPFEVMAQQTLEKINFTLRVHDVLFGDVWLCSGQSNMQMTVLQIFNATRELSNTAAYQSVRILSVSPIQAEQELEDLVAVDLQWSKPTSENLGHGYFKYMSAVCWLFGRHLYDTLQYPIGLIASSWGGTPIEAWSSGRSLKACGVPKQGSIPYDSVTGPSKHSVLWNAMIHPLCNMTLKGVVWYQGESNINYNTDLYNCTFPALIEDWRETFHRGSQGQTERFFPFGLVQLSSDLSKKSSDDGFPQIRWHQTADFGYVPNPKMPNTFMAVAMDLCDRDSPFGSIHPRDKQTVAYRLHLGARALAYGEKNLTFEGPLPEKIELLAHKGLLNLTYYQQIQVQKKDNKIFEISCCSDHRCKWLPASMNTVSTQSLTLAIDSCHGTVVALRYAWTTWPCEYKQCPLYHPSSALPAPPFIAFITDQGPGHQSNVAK
PRMT1 FP inh: inhibitors of human PRMT1; recombinant PRMT1, activity-based probe fluorescence polarization; inhibition, % at 2.79 µM; actives 1.3% (n = 370,000); AID 652257;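 active = inhibition above about 21% made by adding two undisclosed values, limit read from the data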
rCAG binder conf: r(CAG) RNA repeat binding, confirmation. shares compounds with rCAG binder. TO-PRO-1 dye displacement fluorescence. inhibition, % at 3 µM. actives 70% (n = 4,300). AID 652065;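 active = inhibition above a per-plate cutoff, the mean inhibition of sample wells plus 3 SD, cut at about 35% in these data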;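 note: loss of TO-PRO-1 fluorescence as compound displaces dye from 1x1 AA loop RNA; 0% = DMSO only wells and 100% = 100 µM mitoxantrone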
DNA CAG counter: counter-screen for rCAG RNA binders: DNA CAG dye complex inhibitors; actives 94% (n = 4,300); inhibition, % at 3 µM; d(CAG) DNA oligo TO-PRO-1 dye displacement, fluorescence; AID 652068; shares compounds with rCAG binder;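 active = inhibition above its plate's cutoff, the mean test-well inhibition plus 3 SD, cut at about 4.8% in these data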;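 note: 0% = DNA dye mix with DMSO and 100% = 100 µM mitoxantrone; hits displace the dye from DNA and so lower well fluorescence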
PRMT1 inh conf: confirmation of human PRMT1 inhibitors; shares compounds with PRMT1 FP inh; recombinant His-PRMT1, activity-based probe fluorescence polarization; inhibition, % at 2.79 µM; actives 42% (n = 3,300);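 active = mean inhibition across replicates above the hit cutoff derived for the earlier primary screen, cut at about 22% in these data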
Active calls of the source: *; x = no result given.

SMILES	rCAG binder	HTRA1 inh	mABHD4 FP	SIAE primary	PRMT1 FP inh	rCAG binder conf	DNA CAG counter	PRMT1 inh conf
Cc1ccc(NC(=O)CC2Oc3ccc(C)cc3NC2=O)cc1 (stereo not drawn)	1.6	-3.8	-7.1	-3.3	4.5	x	x	x
O=C(Nn1c(O)c(C=C2N=c3ccccc3=N2)sc1=S)c1ccccc1	50.6*	-6.6	-5.2	3.0	49.3*	23.2	9.6*	3.2
CSc1ccc(NC(=O)N2CCC(C(=O)c3ccc(F)cc3)CC2)cc1	-4.7	-9.2	-3.1	5.8	-2.1	x	x	x
O=C(O)C1C2C=CC(O2)C1C(=O)Nc1ccccc1C(F)(F)F (stereo not drawn)	4.4	-0.9	-1.0	7.2	85.2*	x	x	24.1*
Cc1ccc2c(c1)C1CS(=O)(=O)N(CC(C)C)C(=O)N1C2 (stereo not drawn)	-1.1	x	3.4	-2.1	0.8	x	x	x
CCCCCCCCN1C(=O)[C@@H](CC(=O)NCCCN2CCCC2=O)C[C@@]2(C(=O)OC)C1=C[C@H](C1CCCC1)O[C@@H]2C	3.7	x	-4.6	-0.2	-2.8	x	x	x
CCOC(=O)[C@@]12CN(C(=O)OC(C)(C)C)CC=C1N(Cc1ccc(OC)cc1)C(=O)[C@H]2CC(=O)NCC1CCCCC1	1.3	x	10.5	1.3	1.1	x	x	x
C=CCN(CC#Cc1ccccc1)CC1CC1	-0.9	x	-3.7	4.5	-0.9	x	x	x
CCc1nnc(NC(=O)c2cc(-c3ccco3)nc3ccccc23)s1	36.3*	27.6	6.6	11.7	25.6*	23.1	16.2*	11.7
CC(C)N1C(=O)S/C(=C\c2ccc(-c3ccc(Cl)c(C(=O)O)c3)o2)C1=O	50.6*	-16.6	25.9	-4.1	52.0*	46.9*	15.7*	8.4
COc1cc(/C=C2/C(C)=C(C#N)c3nc(N)c(C#N)c(C)c32)ccc1OCC(=O)O	42.4*	x	20.8	2.7	26.5*	40.5*	17.3*	9.4
S=C(Nc1ccccc1)Nc1ccccn1	1.6	0.0	-3.1	4.0	2.0	x	x	x
Cc1cc(CSc2ccc(Cl)cc2)ccc1N	3.6	0.1	14.1	3.6	3.6	x	x	x
O=C(Nc1ccc(S(=O)(=O)Nc2nccs2)cc1)c1cc(-c2ccccc2Cl)nc2ccccc12	76.4*	-58.9	-56.2	-17.0	1.7	76.9*	40.5*	x
C[C@@H]1CN(C(=O)OC(C)(C)C)CCN1c1ccc(N2CCS(=O)(=O)CC2)c(C#N)c1	3.4	x	0.7	-3.1	-6.7	x	x	x
O=C(O)c1ccccc1-c1ccc(C=c2sc3nc4cc(Br)cnc4n3c2=O)o1	81.5*	x	28.5	6.0	84.0*	72.0*	38.6*	25.1*
COc1ccc(N2C(=O)CC(SCCc3nc4ccccc4[nH]3)C2=O)cc1 (stereo not drawn)	2.9	1.0	-0.9	2.5	26.3*	x	x	-1.7
Cc1cc(Br)cn2c(Cc3ccccc3)c(-c3cccc(Cl)c3)nc12	13.1	x	-35.3	-12.3	8.8	x	x	x
Cc1ccc(S(=O)(=O)/N=C2/NC(=O)/C(=C/c3ccc(Br)o3)S2)cc1	93.5*	-45.4	-19.8	-45.5	56.4*	83.4*	54.1*	15.7
O=C(NC(NC(=S)Nc1ccccc1C(=O)O)C(Cl)(Cl)Cl)c1cccc([N+](=O)[O-])c1 (stereo not drawn)	56.1*	-11.1	-0.5	-4.8	4.0	60.3*	24.4*	x
Cc1cccc(N=C2NC(=O)/C(=C/C=C/c3ccco3)S2)c1	52.1*	11.3	-0.7	15.4	27.6*	43.0*	22.5*	9.2
CN1c2ccccc2C2(C)CCCC3=Cc4cccc([N+](=O)[O-])c4OC312 (stereo not drawn)	4.8	-2.3	-4.3	11.3	-1.9	x	x	x
CC(C)C(=O)Nc1ncc(Cc2cccc(Cl)c2)s1	-4.3	-12.4	2.1	0.0	1.0	x	x	x
O=C(O)CN1C(=O)/C(=C\c2cc(Br)ccc2OCc2ccc([N+](=O)[O-])cc2)SC1=S	76.6*	-50.1	17.4	-10.5	24.1*	94.4*	75.2*	x
Cc1ccccc1S(=O)(=O)N1C(c2ccc(Cl)c(Cl)c2)CC=C(C(=O)O)C1c1cccc(Br)c1 (stereo not drawn)	85.6*	x	19.2	-14.7	1.7	85.4*	57.4*	x
SMILES	rCAG binder	HTRA1 inh	mABHD4 FP	SIAE primary	PRMT1 FP inh	rCAG binder conf	DNA CAG counter	PRMT1 inh conf
O=C(Nc1ccc2c(c1)OCCO2)NC1(C(F)(F)F)Oc2ccccc2O1	5.5	10.3	19.1	3.7	8.7	x	x	x
O=C1NC(=S)S/C1=C\c1ccc(SCc2ccccc2)o1	81.9*	-32.3	-16.4	-10.0	64.1*	79.1*	43.4*	15.1
COc1ccc(Br)cc1C1CC(=O)N2CN(Cc3ccccc3)CSC2=C1C#N (stereo not drawn)	37.7*	-18.4	-1.0	-1.6	25.0*	30.1	12.6*	20.1
CCC(C(=O)NCCCc1ccccc1)c1ccccc1 (stereo not drawn)	-1.3	-3.5	-6.3	-5.0	-5.5	x	x	x
CCC(C)Sc1cccc(-c2nc3ccc(Cl)cn3c2NCc2ccccc2)c1 (stereo not drawn)	x	-28.6	x	x	x	x	x	x
Cc1noc(NS(=O)(=O)c2ccc(NC(=O)CSc3nc4ccccc4s3)cc2)c1C	69.7*	-3.7	-7.4	-0.8	39.9*	60.8*	25.2*	36.9*
Cc1cc(NS(=O)(=O)c2ccc(NC(=O)c3ccccc3C)cc2)no1	7.3	2.3	-13.0	-3.6	5.6	x	x	x
CCn1c2ccccc2c2cc(NC(=O)CSc3nnc(C4CC4)n3Cc3ccco3)ccc21	12.2	0.0	13.3	3.2	5.7	x	x	x
Oc1ccc(/C=N/N=C/c2ccc(O)c(O)c2)cc1O	1.1	30.5	26.4	1.1	13.3	x	x	x
N#Cc1c(SCC(=O)Nc2ccc(Cl)cc2Cl)sc2c(O)cc(=O)[nH]c12	44.2*	-26.8	-1.8	-12.4	30.0*	27.4	13.3*	4.1
Nc1ccccc1Sc1ccc(C(=O)c2ccccc2C(=O)O)cc1[N+](=O)[O-]	63.7*	1.2	-11.7	12.1	72.3*	48.1*	15.2*	18.8
Cc1ccc(C(=O)Nn2c(O)c(C=C3N=c4ccccc4=N3)sc2=S)cc1	57.6*	-13.2	-22.8	-1.9	55.2*	39.6*	16.2*	5.1
Cc1noc(NS(=O)(=O)c2ccc(NC(=O)CSc3ncccn3)cc2)c1C	0.9	-1.1	2.0	6.2	5.1	x	x	x
CCCc1nn2c(=O)c(C(c3cccc(Cl)c3)c3c(O)nc4sc(CCC)nn4c3=O)c(O)nc2s1	38.6*	-1.1	-3.4	2.2	-1.1	50.7*	15.6*	x
Cc1ccccc1OC(C)C(=O)Nc1ccc(S(=O)(=O)Nc2nccs2)cc1 (stereo not drawn)	34.5	-2.7	8.0	2.8	0.6	x	x	x
COCCNC(=O)/C(C#N)=C/c1c(N2CCN(C)CC2)nc2c(C)cccn2c1=O	-7.9	1.4	5.7	-1.6	4.5	x	x	x
